Experiment [1] has as its target T1, Interstitial collagenase (Homo sapiens, UniProt P03956).
T1 sequence (P03956 whole entry): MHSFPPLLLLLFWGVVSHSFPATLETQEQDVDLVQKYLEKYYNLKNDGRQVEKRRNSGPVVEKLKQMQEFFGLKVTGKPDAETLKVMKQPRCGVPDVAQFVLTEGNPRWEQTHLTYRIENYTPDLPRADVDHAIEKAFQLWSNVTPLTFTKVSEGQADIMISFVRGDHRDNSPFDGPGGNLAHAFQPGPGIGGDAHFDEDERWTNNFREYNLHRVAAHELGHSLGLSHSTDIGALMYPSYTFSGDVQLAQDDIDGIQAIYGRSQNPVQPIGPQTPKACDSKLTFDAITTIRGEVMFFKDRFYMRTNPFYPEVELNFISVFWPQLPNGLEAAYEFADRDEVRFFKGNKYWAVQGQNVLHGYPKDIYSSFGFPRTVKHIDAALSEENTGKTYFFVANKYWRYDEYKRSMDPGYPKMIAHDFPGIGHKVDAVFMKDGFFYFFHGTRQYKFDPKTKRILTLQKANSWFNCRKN
Description: Inhibition of rat skin type I collagen degradation by purified human lung fibroblast collagenase. The method in brief:
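Trypsin-activated, semipurified enzyme from WI-38 lung fibroblast culture supernatants. Compounds sonicated into MeOH and serially diluted; some runs had β-mercaptoethanol at 9.6×10^-5 M final. 3H- or 14C-acetylated collagen (100 μg/tube) added at 4 °C, then 37 °C for 1000 min. Spun 12 000 rpm, 15 min, 4 °C. Supernatant peptides counted by scintillation. Enzyme set for 70% degradation.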

Experiment [2] addresses T1, Interstitial collagenase. Description: Inhibition of radiolabeled rat skin type I collagen degradation by purified human lung fibroblast collagenase. In outline:
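Trypsin-activated, semipurified enzyme from WI-38 lung fibroblast culture supernatants. 3H- or 14C-acetylated collagen (100 μg/tube) added at 4 °C, then 37 °C for 1000 min. Spun 12 000 rpm, 15 min, 4 °C. Supernatant peptides counted by scintillation. Enzyme set for 70% degradation.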

The target in experiment [3] is T1, Interstitial collagenase. Description: Inhibition of rat skin type I collagen degradation by purified human lung fibroblast collagenase without beta-mercaptoethanol. The method in brief:
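β-Mercaptoethanol omitted. Enzyme was trypsin-activated, semipurified collagenase from WI-38 fibroblast culture supernatants. Compounds sonicated into MeOH, serially diluted. Collagen 3H- or 14C-acetylated, 100 μg/tube, added to tubes cooled to 4 °C. Incubated 37 °C for 1000 min, centrifuged 12 000 rpm for 15 min at 4 °C. Soluble supernatant peptides counted by liquid scintillation.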

For 22 compounds, IC50 results are on record in ChEMBL document CHEMBL1126554, “Synthesis of novel modified dipeptide inhibitors of human collagenase: beta-mercapto carboxylic acid derivatives” (J Med Chem, 1993).

Turning to `CNC(=O)[C@H](Cc1ccc(OC)cc1)NC(=O)C(CC(C)C)C(C)S` (some centres undefined), half-maximal inhibition against Interstitial collagenase [1] (IC50) was put at 17 nM.
Consider `CNC(=O)[C@H](Cc1ccc(OC)cc1)NC(=O)[C@H](CC(C)C)[C@@H](S)CC(=O)N1CCN(C)CC1`, for which the 50% inhibitory concentration (IC50) – broadly, the concentration at which inhibition is half-maximal – at Interstitial collagenase [2] was 120 nM.
Consider `CNC(=O)[C@H](Cc1c[nH]c2ccccc12)NC(=O)C(CC(C)C)C(S)CC(=O)OC` (stereo in doubt; 56c), for which inhibition on Interstitial collagenase [1] was half-maximal at 730 nM (IC50).
At Interstitial collagenase [2], `CNC(=O)[C@H](Cc1ccc(OC)cc1)NC(=O)[C@H](CC(C)C)[C@@H](S)CC(=O)NC(CC(C)C)C(=O)OC(C)(C)C` (some centres undefined) yielded a half-inhibitory concentration (IC50) of 980 nM.
On to `CNC(=O)C[C@H](S)[C@@H](CC(C)C)C(=O)N[C@@H](Cc1ccc(OC)cc1)C(=O)NC`, for which the IC50 on Interstitial collagenase [2] was found to be 145 nM.
Turning to `COC(=O)C[C@H](S)[C@@H](CC(C)C)C(=O)N[C@@H](Cc1ccccc1)C(N)=O` (stereo in doubt; 58cd), it took 190 nM to reach half-maximal inhibition at Interstitial collagenase [2] (IC50).
For the compound `CNC(=O)[C@H](Cc1c[nH]c2ccccc12)NC(=O)[C@H](CC(C)C)[C@@H](S)CC(=O)OC`, the half-maximal inhibitory concentration (IC50) against Interstitial collagenase [1] stood at 2.5 nM; at Interstitial collagenase [3] it was 21 nM.
`CNC(=O)[C@H](Cc1ccc(OC)cc1)NC(=O)[C@H](CC(C)C)[C@@H](S)CC(=O)O` had an IC50 against Interstitial collagenase [2] of 25 nM.
In turn, `CNC(=O)[C@H](Cc1c[nH]c2ccccc12)NC(=O)[C@H](CC(C)C)[C@H](CC(=O)OC)SC(C)=O` gave a 50% inhibitory concentration (IC50) against Interstitial collagenase [1] of 19 nM.
For the compound `CNC(=O)[C@H](Cc1ccc(OC)cc1)NC(=O)[C@H](CC(C)C)[C@@H](S)CC(=O)NCC(N)=O`, at Interstitial collagenase [2], the IC50 came to 32 nM.
For `CNC(=O)[C@H](Cc1ccc(OC)cc1)NC(=O)[C@H](CC(C)C)[C@@H](S)CC(=O)NC(CC(C)C)C(=O)O` (some centres undefined), the concentration for half-maximal inhibition (IC50) on Interstitial collagenase [2] was determined as 830 nM.
Consider `CNC(=O)[C@@H](NC(=O)C(CC(C)C)C(S)CC(=O)OC)C(C)OCc1ccccc1` (stereo in doubt; 57ab), for which, at Interstitial collagenase [2], the IC50 was 3 nM.
On Interstitial collagenase [2], `CNC(=O)[C@@H](NC(=O)C(CC(C)C)C(S)CC(=O)OC)C(C)OCc1ccccc1` (stereo in doubt; 57cd) gave an IC50 of 13 nM.
In turn, `CNC(=O)[C@H](Cc1ccc(OC)cc1)NC(=O)[C@H](CC(C)C)[C@@H](S)CC(N)=O` had an IC50 against Interstitial collagenase [2] of 23 nM.
`CNC(=O)[C@H](Cc1c[nH]c2ccccc12)NC(=O)[C@@H](CC(C)C)[C@H](S)CC(=O)OC` registered a concentration for half-maximal inhibition (IC50) at Interstitial collagenase [1] of 12 nM.
Regarding `CNC(=O)[C@H](Cc1ccc(OC)cc1)NC(=O)[C@H](CC(C)C)[C@H](CC(=O)OC)SC(C)=O`, the IC50 against Interstitial collagenase [2] is 44 nM.
`CNC(=O)[C@H](Cc1ccc(OC)cc1)NC(=O)[C@H](CC(C)C)[C@@H](S)CC(=O)NCC(=O)OC(C)(C)C` yielded an IC50 against Interstitial collagenase [2] of 280 nM.
At Interstitial collagenase [2], `CNC(=O)[C@H](Cc1ccc(OC)cc1)NC(=O)[C@H](CC(C)C)[C@@H](S)CC(=O)NCC(=O)O` showed a 50% inhibitory concentration (IC50) of 27 nM.
Compound `CNC(=O)[C@H](Cc1ccc(OC)cc1)NC(=O)[C@H](CC(C)C)[C@@H](S)CC(=O)OC(C)(C)C` showed a 50% inhibitory concentration (IC50) on Interstitial collagenase [2] of 10 nM.
On to `CNC(=O)[C@H](Cc1c[nH]c2ccccc12)NC(=O)[C@H](CC(C)C)[C@H](CC(=O)OC)SS[C@@H](CC(=O)OC)[C@@H](CC(C)C)C(=O)N[C@@H](Cc1c[nH]c2ccccc12)C(=O)NC`, for which the results for the IC50 on Interstitial collagenase [1] and at Interstitial collagenase [3] were 22 nM and 1400 nM, respectively.
As to `CNC(=O)[C@H](Cc1ccccc1)NC(=O)[C@H](CC(C)C)[C@@H](S)CC(=O)OC`, at Interstitial collagenase [2], the IC50 stood at 2 nM.
Turning to `CNC(=O)[C@H](Cc1c[nH]c2ccccc12)NC(=O)C(CC(C)C)C(S)CC(=O)OC` (stereo in doubt; 56b), the IC50 at Interstitial collagenase [1] was 810 nM.
